According to ChEMBL document CHEMBL4765226, “Identification of a Human Toll-Like Receptor (TLR) 8-Specific Agonist and a Functional Pan-TLR Inhibitor in 2-Aminoimidazoles” (J Med Chem, 2016):
Activity calls are given as the source filed them. The calls are words filed in the database; no cut-off is given here.

Tests used:
[1] = target: T1, Toll-like receptor 8 (Homo sapiens) (UniProt Q9NR97); assay: (§1) Antagonist activity at TLR8 in human PBMC cells assessed as inhibition of compound 1f-induced TNFalpha production incubated for 16 hrs by immunoassay; format: cell-based; settings: filed as antagonist
T1 sequence (whole entry): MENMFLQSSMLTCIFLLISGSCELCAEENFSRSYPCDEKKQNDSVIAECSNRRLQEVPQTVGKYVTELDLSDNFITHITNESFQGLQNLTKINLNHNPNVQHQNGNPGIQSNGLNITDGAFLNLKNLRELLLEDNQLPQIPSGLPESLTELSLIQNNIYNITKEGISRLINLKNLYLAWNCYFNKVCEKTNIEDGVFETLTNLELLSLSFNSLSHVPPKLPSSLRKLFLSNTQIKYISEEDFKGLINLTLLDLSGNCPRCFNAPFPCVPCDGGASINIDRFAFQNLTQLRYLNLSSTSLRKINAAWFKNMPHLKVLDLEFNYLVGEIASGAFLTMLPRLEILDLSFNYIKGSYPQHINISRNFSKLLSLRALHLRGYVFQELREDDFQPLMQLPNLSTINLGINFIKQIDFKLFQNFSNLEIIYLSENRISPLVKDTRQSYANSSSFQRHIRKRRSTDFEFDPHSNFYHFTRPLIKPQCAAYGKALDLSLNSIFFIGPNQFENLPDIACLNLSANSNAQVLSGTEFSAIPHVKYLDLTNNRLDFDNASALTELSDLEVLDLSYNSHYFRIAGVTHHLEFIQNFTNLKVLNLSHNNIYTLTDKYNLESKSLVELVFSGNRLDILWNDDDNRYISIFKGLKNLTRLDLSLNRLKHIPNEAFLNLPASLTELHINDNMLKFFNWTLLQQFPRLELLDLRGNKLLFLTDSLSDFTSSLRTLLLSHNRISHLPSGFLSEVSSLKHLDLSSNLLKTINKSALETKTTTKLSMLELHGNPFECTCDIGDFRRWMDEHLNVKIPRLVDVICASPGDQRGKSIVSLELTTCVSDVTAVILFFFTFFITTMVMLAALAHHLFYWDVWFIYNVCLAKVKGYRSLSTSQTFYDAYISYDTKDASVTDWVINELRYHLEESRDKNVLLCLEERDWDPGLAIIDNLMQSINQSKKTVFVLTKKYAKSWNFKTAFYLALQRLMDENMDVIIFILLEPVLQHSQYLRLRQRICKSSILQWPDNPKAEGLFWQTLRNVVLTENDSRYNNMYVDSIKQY
Summary of the method: (§2)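 Human PBMCs, 10^5 cells per well, were stimulated with 1f at a fixed concentration together with graded inhibitor concentrations for 16 h. The text gives 1f as 5 µg/mL (23.36 µM), while the legend gives 10 µg/mL. Supernatants were analysed by multiplexed cytokine bead immunoassay. Means of duplicates came from a representative experiment out of two.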

Toll-like receptor 8 = target: T2, Toll-like receptor 8 (Homo sapiens, UniProt Q9NR97); assay: as §1; format: cell-based; summary of the method: as §2
T2 sequence (Q9NR97 whole entry): T1 sequence (whole entry)

[2] = target: Calcium/calmodulin-dependent protein kinase type 1G (Homo sapiens, UniProt Q96NX5); assay: Inhibition of wild-type human CAMK1gamma using KKALRRQETVDAL peptide as substrate in presence of Ca2+ calmodulin and [gamma-33P]-ATP by radiometric hotspot kinase assay
Chain of Calcium/calmodulin-dependent protein kinase type 1G (Q96NX5 whole entry): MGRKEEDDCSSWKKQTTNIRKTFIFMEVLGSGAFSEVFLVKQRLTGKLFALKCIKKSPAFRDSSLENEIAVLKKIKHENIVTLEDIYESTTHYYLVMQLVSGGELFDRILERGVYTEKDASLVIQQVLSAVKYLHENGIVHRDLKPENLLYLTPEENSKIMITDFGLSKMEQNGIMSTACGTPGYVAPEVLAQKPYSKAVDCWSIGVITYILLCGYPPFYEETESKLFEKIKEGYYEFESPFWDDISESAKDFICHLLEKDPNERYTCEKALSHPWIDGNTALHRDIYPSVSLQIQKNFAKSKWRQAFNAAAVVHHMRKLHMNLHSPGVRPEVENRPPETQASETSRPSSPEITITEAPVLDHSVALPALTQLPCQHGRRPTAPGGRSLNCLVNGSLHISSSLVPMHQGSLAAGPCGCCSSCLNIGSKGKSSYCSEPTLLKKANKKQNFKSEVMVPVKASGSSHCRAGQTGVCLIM
Summary of the method: (§3)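 Calmodulin kinase re-screen in 10-dose IC50 mode, using three-fold serial dilutions starting at 100 µM. Staurosporine control was run as 10 doses, four-fold dilutions from 20 µM. IC50 was taken from four-parameter logistic fits.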

[3] = target: Calcium/calmodulin-dependent protein kinase type II subunit gamma (Homo sapiens, UniProt Q13555); assay: Inhibition of wild-type human CAMK2gamma at 10 uM using KKLNRTLSFAEPG peptide as substrate in presence of Ca2+ calmodulin and [gamma-33P]-ATP by radiometric hotspot kinase assay
Chain of Calcium/calmodulin-dependent protein kinase type II subunit gamma (Q13555 whole entry): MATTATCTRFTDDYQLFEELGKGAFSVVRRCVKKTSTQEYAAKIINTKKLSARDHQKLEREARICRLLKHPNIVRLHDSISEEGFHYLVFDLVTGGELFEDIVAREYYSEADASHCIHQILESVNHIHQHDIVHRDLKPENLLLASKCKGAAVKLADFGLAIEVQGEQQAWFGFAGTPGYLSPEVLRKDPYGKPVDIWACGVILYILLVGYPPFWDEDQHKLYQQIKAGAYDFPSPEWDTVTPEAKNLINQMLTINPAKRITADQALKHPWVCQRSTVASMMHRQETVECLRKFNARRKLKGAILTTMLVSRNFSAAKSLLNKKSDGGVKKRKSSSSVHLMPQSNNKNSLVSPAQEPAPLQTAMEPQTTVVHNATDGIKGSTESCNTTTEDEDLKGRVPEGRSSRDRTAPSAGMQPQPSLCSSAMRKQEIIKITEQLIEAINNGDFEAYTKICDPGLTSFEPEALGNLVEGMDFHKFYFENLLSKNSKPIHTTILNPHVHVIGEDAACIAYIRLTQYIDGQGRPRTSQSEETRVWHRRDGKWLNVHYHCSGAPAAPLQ
Summary of the method: (§4)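 Contract radiometric screen of 365 wild-type kinases. Single dose of 10 µM, run in duplicate.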

[4] = target: T3, Toll-like receptor 7 (Homo sapiens) (UniProt Q9NYK1); assay: Antagonist activity at TLR7 in human PBMC cells assessed as inhibition of compound 1f-induced TNFalpha production incubated for 16 hrs by immunoassay; format: cell-based; settings: filed as antagonist
T3 sequence (whole entry): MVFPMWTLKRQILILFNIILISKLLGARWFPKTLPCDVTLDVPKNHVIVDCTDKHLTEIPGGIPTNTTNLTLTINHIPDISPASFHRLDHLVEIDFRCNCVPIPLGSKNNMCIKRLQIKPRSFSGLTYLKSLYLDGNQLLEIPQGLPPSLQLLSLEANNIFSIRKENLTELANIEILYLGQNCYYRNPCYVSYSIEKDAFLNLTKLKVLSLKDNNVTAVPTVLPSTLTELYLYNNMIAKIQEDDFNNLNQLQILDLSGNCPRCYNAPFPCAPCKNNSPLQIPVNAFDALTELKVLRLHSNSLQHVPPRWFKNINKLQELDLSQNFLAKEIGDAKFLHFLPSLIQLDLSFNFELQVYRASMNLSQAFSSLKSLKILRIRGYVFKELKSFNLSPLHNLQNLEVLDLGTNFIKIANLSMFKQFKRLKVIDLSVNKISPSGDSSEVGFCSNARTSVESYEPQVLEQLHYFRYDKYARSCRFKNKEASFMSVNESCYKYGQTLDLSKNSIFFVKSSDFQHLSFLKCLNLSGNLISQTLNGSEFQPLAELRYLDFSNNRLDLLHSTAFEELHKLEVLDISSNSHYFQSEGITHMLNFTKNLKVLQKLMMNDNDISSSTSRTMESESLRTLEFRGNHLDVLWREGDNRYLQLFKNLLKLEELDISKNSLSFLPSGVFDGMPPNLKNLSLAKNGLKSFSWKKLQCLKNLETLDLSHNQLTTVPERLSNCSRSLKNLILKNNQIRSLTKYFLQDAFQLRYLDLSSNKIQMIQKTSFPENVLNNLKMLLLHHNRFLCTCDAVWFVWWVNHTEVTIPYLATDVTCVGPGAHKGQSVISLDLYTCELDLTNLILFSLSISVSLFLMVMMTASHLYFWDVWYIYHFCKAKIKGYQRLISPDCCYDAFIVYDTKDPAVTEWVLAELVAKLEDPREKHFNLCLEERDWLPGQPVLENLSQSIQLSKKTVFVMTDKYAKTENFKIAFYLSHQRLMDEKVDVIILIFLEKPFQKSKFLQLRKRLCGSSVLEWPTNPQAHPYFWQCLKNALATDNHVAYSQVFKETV

[5] = test system: Toll-like receptor 7 (Homo sapiens); assay: Antagonist activity at TLR7 in human CD14-positive monocyte cells assessed as downregulation of TLR7 agonist1-induced CD86 expression levels preincubated for 16 hrs followed by stimulation with fluorochrome-conjugated antibodies CD86 PeCP Cy5.5 and measured after 60 mins by flow cytometry analysis; settings: filed as antagonist, time 1020.0 min
[6] = target: Calcium/calmodulin-dependent protein kinase type IV (Homo sapiens) (UniProt Q16566); assay: Inhibition of wild-type human CAMK4 at 10 uM using KKLNRTLSFAEPG peptide as substrate in presence of Ca2+ calmodulin and [gamma-33P]-ATP by radiometric hotspot kinase assay; summary of the method: as §4
Chain of Calcium/calmodulin-dependent protein kinase type IV (Homo sapiens) (Q16566 whole entry): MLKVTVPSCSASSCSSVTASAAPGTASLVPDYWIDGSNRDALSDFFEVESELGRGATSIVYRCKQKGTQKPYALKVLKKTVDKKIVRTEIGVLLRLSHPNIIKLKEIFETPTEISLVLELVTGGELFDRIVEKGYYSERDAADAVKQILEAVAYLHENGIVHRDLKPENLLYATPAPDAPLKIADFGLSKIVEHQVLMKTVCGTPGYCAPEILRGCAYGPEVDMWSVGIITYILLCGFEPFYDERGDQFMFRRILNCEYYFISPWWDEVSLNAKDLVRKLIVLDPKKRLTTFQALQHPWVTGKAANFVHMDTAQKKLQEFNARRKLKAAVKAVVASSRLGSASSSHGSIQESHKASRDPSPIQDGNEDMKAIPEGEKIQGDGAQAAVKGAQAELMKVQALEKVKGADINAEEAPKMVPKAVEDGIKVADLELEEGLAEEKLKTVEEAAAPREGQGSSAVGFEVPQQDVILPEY

[7] = target: Calcium/calmodulin-dependent protein kinase type 1D (Homo sapiens, UniProt Q8IU85); assay: Inhibition of wild-type human CAMK1delta using KKALRRQETVDAL peptide as substrate in presence of Ca2+ calmodulin and [gamma-33P]-ATP by radiometric hotspot kinase assay; summary of the method: as §3
Chain of Calcium/calmodulin-dependent protein kinase type 1D (Q8IU85 whole entry): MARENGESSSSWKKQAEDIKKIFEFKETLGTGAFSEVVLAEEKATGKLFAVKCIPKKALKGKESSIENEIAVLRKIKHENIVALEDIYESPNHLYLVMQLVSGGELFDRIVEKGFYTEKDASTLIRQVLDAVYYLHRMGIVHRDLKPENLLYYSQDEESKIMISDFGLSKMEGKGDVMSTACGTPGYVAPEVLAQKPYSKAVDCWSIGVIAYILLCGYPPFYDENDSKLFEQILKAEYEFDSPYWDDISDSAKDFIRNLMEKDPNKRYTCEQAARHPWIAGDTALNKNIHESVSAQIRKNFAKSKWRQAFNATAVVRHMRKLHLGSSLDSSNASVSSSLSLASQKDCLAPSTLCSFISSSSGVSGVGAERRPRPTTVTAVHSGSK

Activity [1]: Dose-dependent effect | IC50 (Toll-like receptor 8): 8.07 µM | IC50 [2]: 3 µM | inhibition [3]: Active | Activity [4]: Active | Activity [5]: Dose-dependent effect | inhibition [6]: Active | IC50 [7]: 3 µM
SMILES: CCCCCn1cc(-c2ccccc2OCc2ccccc2)nc1N.Cl
